Data set [1] has as its system Staphylococcus aureus. Briefly: Antibiofilm activity against methicillin-resistant Staphylococcus aureus isolate 2 assessed as biofilm eradication incubated for 24 hrs by CBD assay. Type of data set: functional. To be noted: for MBC: Staphylococcus aureus, isolate 2, 24 h. Put shortly: (§1)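 Calgary Biofilm Device: pegs inoculated with mid-log culture diluted 1,000-fold in TSB + 0.5% glucose, 24 h 37 °C; washed pegs challenged with 2-fold dilutions 24 h 37 °C; pegs moved to fresh TSBG 24 h; MBEC = lowest concentration leaving no turbidity; 2–6 independent experiments.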

The subject of data set [2] is Staphylococcus aureus. Briefly: Antibacterial activity against methicillin-resistant Staphylococcus aureus BAA-44 incubated for 16 to 18 hrs by broth microdilution method. Type of data set: functional. In general terms: Dilution methods test growth across graded concentrations, often in twofold steps.
For data set [3], the system named is Staphylococcus epidermidis. The data set is described as follows: Antibacterial activity against Staphylococcus epidermidis ATCC 12228 incubated for 16 to 18 hrs by broth microdilution method. Type of data set: functional.
The nature of data set [4]: Induction of hemolysis in human RBC at 200 uM incubated for 1 hr. Type of data set: cell-based, Erythrocyte. Particulars: red blood cells, read-out: Activity. Put shortly: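 Human RBCs (EDTA), washed three times in Tris-buffered saline pH 7.2; 2% hRBC with compound at final 200 µM, 1 h 37 °C; supernatant OD405; % hemolysis relative to DMSO (0%) and Triton X (100%).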

Data set [5] deals with Staphylococcus aureus. The data set is described as follows: Antibacterial activity against methicillin-resistant Staphylococcus aureus clinical isolate 2 incubated for 16 to 18 hrs by broth microdilution method. Type of data set: functional.
Data set [6] concerns Staphylococcus aureus. Briefly: Antibacterial activity against methicillin-resistant Staphylococcus aureus BAA-1707 incubated for 16 to 18 hrs by broth microdilution method. Type of data set: functional.
Data set [7] concerns Enterococcus faecium. Briefly: Antibiofilm activity against […]-resistant Enterococcus faecium ATCC 700221 assessed as biofilm eradication incubated for 24 hrs by CBD assay. Type of data set: functional. Particulars: for MBC: Enterococcus faecium, ATCC 700221, 24 h. Put shortly: as §1
Data set [8] deals with Staphylococcus epidermidis. The data set is described as follows: Antibacterial activity against methicillin-resistant Staphylococcus epidermidis ATCC 35984 assessed as biofilm eradication incubated for 24 hrs by CBD assay. To be noted: for MBC: Staphylococcus epidermidis, ATCC 35984, 24 h. Type of data set: functional. Put shortly: as §1
Data set [9] concerns Enterococcus faecium. The data set is described as follows: Antibacterial activity against vancomycin-resistant Enterococcus faecium ATCC 700221 incubated for 16 to 18 hrs by broth microdilution method. Type of data set: functional.
Data set [10] concerns Staphylococcus aureus. The data set is described as follows: Antibiofilm activity against methicillin-resistant Staphylococcus aureus BAA-1707 assessed as biofilm eradication incubated for 24 hrs by CBD assay. Type of data set: functional. Particulars: for MBC: Staphylococcus aureus, BAA-1707, 24 h. Put shortly: as §1
Data set [11] relates to Staphylococcus epidermidis. Briefly: Antibacterial activity against methicillin-resistant Staphylococcus epidermidis ATCC 35984 incubated for 16 to 18 hrs by broth microdilution method. Type of data set: functional.
Data set [12] concerns HeLa. The data set is described as follows: Cytotoxicity against human HeLa cells after 24 hrs by LDH release assay. Type of data set: cell-based. The procedure, abridged: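 HeLa in DMEM + 10% FBS, 37 °C 5% CO2, at 70–80% confluence treated with 25, 50, 100 µM for 24 h; DMSO vehicle; Triton X-100 2% v/v max-LDH control, medium-only negative; supernatant with LDH reaction mix 30 min room temperature, stopped, absorbance 490 nm.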

This note sets out measurements from ChEMBL document CHEMBL3813699, “Structure-Activity Relationships of a Diverse Class of Halogenated Phenazines That Targets Persistent, Antibiotic-Tolerant Bacterial Biofilms and Mycobacterium tuberculosis” (J Med Chem, 2016).

In brackets after ≈: the same amount, converted by molar mass. Some results are limits rather than exact numbers.

Usually MIC stands for the smallest concentration in the dilution series that meets the test's criterion for growth inhibition. The low end stands for greater potency, the high end for weaker potency. Usually IC50 stands for the concentration that inhibits the measured activity by half. A low value points to greater potency in that assay.

Turning to `Oc1c(Br)cc(Br)c2nc3cc4ccccc4cc3nc12`, the MBEC in data set [1] is more than 200 µM. Moreover, in data set [1], the MBC worked out at 200 µM (≈ 80.8 µg/mL). Also, the MIC was 75 µM (≈ 30.3 µg/mL) in data set [2], 12.5 µM (≈ 5.05 µg/mL) in data set [3], more than 100 µM in [5] and 50 µM (≈ 20.2 µg/mL) in data set [6]. For the same compound, the hemolysis at 1 h, 200 µM in data set [4] is not above 1%.
As for `CCCCCCCCCC(=O)N[C@@H](Cc1c[nH]c2ccccc12)C(=O)N[C@H](CC(N)=O)C(=O)N[C@@H](CC(=O)O)C(=O)N[C@@H]1C(=O)NCC(=O)N[C@@H](CCCN)C(=O)N[C@@H](CC(=O)O)C(=O)N[C@H](C)C(=O)N[C@@H](CC(=O)O)C(=O)NCC(=O)N[C@H](CO)C(=O)N[C@@H]([C@H](C)CC(=O)O)C(=O)N[C@@H](CC(=O)c2ccccc2N)C(=O)O[C@@H]1C` [DAPTOMYCIN], in data set [4], the hemolysis at 1 h, 200 µM is 1.7%.
Take `CC(=O)N[C@@H](CS)C(=O)O` [ACETYLCYSTEINE]: the MBEC in [1], in data set [7] and in data set [8] was more than 2000 µM each time. In addition, the MBC in [1], in data set [7] and in [8] was more than 2000 µM each time.
Regarding `CN[C@@H](CC(C)C)C(=O)N[C@H]1C(=O)N[C@@H](CC(N)=O)C(=O)N[C@H]2C(=O)N[C@H]3C(=O)N[C@H](C(=O)N[C@@H](C(=O)O)c4cc(O)cc(O)c4-c4cc3ccc4O)[C@H](O)c3ccc(c(Cl)c3)Oc3cc2cc(c3O[C@H]2O[C@@H](CO)[C@H](O)[C@@H](O)[C@@H]2O[C@@H]2C[C@@](C)(N)[C@@H](O)[C@@H](C)O2)Oc2ccc(cc2Cl)[C@H]1O`, the MIC was more than 100 µM in data set [9] and 1.17 µM (≈ 1.7 µg/mL) in data set [3]. Also, the MBEC in data set [10] is more than 2000 µM; in data set [1], more than 2000 µM; in [7], 150 µM; in [8] it was more than 2000 µM. In addition, the MBC in data set [10] is 3.9 µM (≈ 5.65 µg/mL); in [1], 3 µM (≈ 4.35 µg/mL); in data set [7], more than 200 µM; in [8], 3 µM (≈ 4.35 µg/mL). Moreover, the hemolysis at 1 h, 200 µM in data set [4] was not above 1%.
Consider `Oc1c(I)cc(I)c2nccnc12`, for which the MIC came out at 12.5 µM (≈ 4.97 µg/mL) in data set [9]; 1.56 µM (≈ 0.621 µg/mL) in data set [2]; 6.25 µM (≈ 2.49 µg/mL) in data set [3]; 3.13 µM (≈ 1.25 µg/mL) in [5]; 3.13 µM (≈ 1.25 µg/mL) in data set [11]; 1.56 µM (≈ 0.621 µg/mL) in data set [6]. Besides, the results for the MBEC in [1] and in data set [8] were more than 2000 µM and more than 1000 µM, respectively. Moreover, the MBC in [1] is more than 2000 µM; in [8] it was 750 µM (≈ 298 µg/mL). The hemolysis at 1 h, 200 µM in data set [4] was not above 1%.
On to `C=CCc1cc(Br)c2nc3ccccc3nc2c1O`, for which the MIC in data set [9], in data set [3] and in data set [5] was more than 100 µM throughout.
Turning to `Oc1cccc2nc3cc(Cl)c(Cl)cc3nc12`, the MIC in [9], in [3], in data set [5] and in data set [11] was more than 100 µM each time.
`Oc1c(I)cc(Br)c2nc3ccccc3nc12` registered an MIC in [9] of 6.25 µM (≈ 2.51 µg/mL). Also, in data set [1], the MBEC was 250 µM and the MBC was found to be 46.9 µM (≈ 18.8 µg/mL).
For the compound `Oc1c(Br)cc(Cl)c2nc3ccccc3nc12`, the MIC in [9] worked out at 6.25 µM (≈ 1.93 µg/mL); in data set [2], 1.56 µM (≈ 0.483 µg/mL); in [5], 1.56 µM (≈ 0.483 µg/mL); in data set [11], 1.56 µM (≈ 0.483 µg/mL). Besides, the MBEC is 375 µM in data set [1], 3.9 µM in [7] and 46.9 µM in data set [8]. The values for the MBC in [1], in data set [7] and in data set [8] were 46.9 µM (≈ 14.5 µg/mL), 7.8 µM (≈ 2.41 µg/mL) and 11.7 µM (≈ 3.62 µg/mL), respectively. The hemolysis at 1 h, 200 µM in [4] is not above 1%. For the same compound, in data set [12], the IC50 was more than 100 µM.
As to `Oc1c(Br)cc(Br)c2nc3ccc(Br)cc3nc12`, the minimal inhibitory concentration (MIC) in [9] came out at 0.78 µM (≈ 0.338 µg/mL); in data set [3], 3.13 µM (≈ 1.35 µg/mL); in [11] it was 3.13 µM (≈ 1.35 µg/mL); in data set [6], 0.2 µM (≈ 0.0866 µg/mL). Also, the results for the MBEC in data set [10] and in [1] were 12.5 µM and 25 µM, respectively. Moreover, the MBC in [10] is 12.5 µM (≈ 5.41 µg/mL); in data set [1] it was 50 µM (≈ 21.6 µg/mL). Further, in data set [4], the hemolysis at 1 h, 200 µM is 2.1%.
